# How the values were obtained:
# Type in all cases: functional
# [1] = tested on: Mycobacterium tuberculosis; assay: Minimum Inhibitory Concentration against Mycobacterium tuberculosis ATCC 27294; settings: Mycobacterium tuberculosis, ATCC 27294; read-out: MIC
# In short: (§1)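 Broth macrodilution in tubes of modified Middlebrook 7H10 broth (agar and malachite green omitted) with 10% OADC and 0.05% Tween 80 at pH 5.8. Cultures were grown 3 days at 37 °C on a rotary shaker, then diluted with 7H10 broth to 1 Klett unit/mL. Stocks were made in water or DMSO and filter-sterilised; 2-fold serial dilutions were tested. Tubes shaken 7–10 days at 37 °C, with a drug-free control. MIC = lowest concentration (μg/mL) with no visible turbidity.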
# Mycobacterium kansasii = assay: Minimum Inhibitory Concentration against clinical isolates of Mycobacterium kansasii S
# In short: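 Grown 3 days at 37 °C on a rotary shaker in modified Middlebrook 7H10 broth (agar and malachite green omitted) with 10% OADC and 0.05% Tween 80. Diluted to 1 Klett unit/mL. Tubes held serial 2-fold dilutions in 7H10 broth at pH 5.8, from stocks in water or DMSO, and were shaken at 37 °C for 7–10 days with a drug-free control. MIC was the lowest concentration with no visible turbidity.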
# [2] = tested on: Mycobacterium tuberculosis; assay: Minimum Inhibitory Concentration against Mycobacterium tuberculosis ATCC 35801; in short: as §1
# Mycobacterium avium [3] = assay: Minimum Inhibitory Concentration in clinical isolates against Mycobacterium avium complex 101; in short: as §1
# Mycobacterium avium [4] = assay: Minimum Inhibitory Concentration against clinical isolates of Mycobacterium avium complex ATCC 49601; in short: as §1
Structure (SMILES),MIC [1],MIC (Mycobacterium kansasii),MIC [2],MIC (Mycobacterium avium [3]),MIC (Mycobacterium avium [4])
CCCCCCC(C)OC(=O)c1cnc(F)cn1 (stereo not drawn),2 µg/mL,< 0.03 µg/mL,4 µg/mL,32 µg/mL,64 µg/mL
CCCCCCOC(=O)c1cnc(F)cn1,–,8 µg/mL,4 µg/mL,64 µg/mL,64 µg/mL
CCCCCCCC(C)(CCCCC)OC(=O)c1cnc(Cl)cn1 (stereo not drawn),2 µg/mL,–,4 µg/mL,> 64 µg/mL,> 64 µg/mL
CCCOC(=O)c1cnc(C)cn1,2 µg/mL,8 µg/mL,4 µg/mL,> 64 µg/mL,> 64 µg/mL
CCCCCCCOC(=O)c1cnc(C)cn1,0.5 µg/mL,4 µg/mL,0.25 µg/mL,32 µg/mL,32 µg/mL
CCCCOC(=O)c1cnc(Cl)cn1,0.25 µg/mL,< 1 µg/mL,0.5 µg/mL,64 µg/mL,128 µg/mL
CCCCCCCCCCOC(=O)c1cnccn1,0.5 µg/mL,0.25 µg/mL,0.25 µg/mL,32 µg/mL,8 µg/mL
CCCCCCCCCCOC(=O)c1cnc(F)cn1,2 µg/mL,1 µg/mL,4 µg/mL,32 µg/mL,32 µg/mL
COC(=O)c1cnccn1,< 8 µg/mL,> 64 µg/mL,16 µg/mL,–,> 256 µg/mL
CC(C)COC(=O)c1cnc(Cl)cn1,2 µg/mL,< 1 µg/mL,0.25 µg/mL,64 µg/mL,64 µg/mL
CCCCCCCCC(C)(C)OC(=O)c1cnc(Cl)cn1,0.125 µg/mL,1 µg/mL,1 µg/mL,64 µg/mL,64 µg/mL
CCCCCCC(C)(C)OC(=O)c1cnc(Cl)cn1,0.25 µg/mL,1 µg/mL,4 µg/mL,64 µg/mL,64 µg/mL
CCCCCCC(C)(CCCCCC)OC(=O)c1cnc(Cl)cn1,0.25 µg/mL,2 µg/mL,0.5 µg/mL,> 64 µg/mL,16 µg/mL
CCCCCCCCC(C)OC(=O)c1cnc(Cl)cn1 (stereo not drawn),0.06 µg/mL,< 0.12 µg/mL,0.5 µg/mL,32 µg/mL,32 µg/mL
CCCCCCCCCC(C)(C)OC(=O)c1cnc(Cl)cn1,8 µg/mL,0.5 µg/mL,1 µg/mL,256 µg/mL,256 µg/mL
CCCCCC(C)(CCCCC)OC(=O)c1cnc(Cl)cn1,8 µg/mL,8 µg/mL,8 µg/mL,64 µg/mL,64 µg/mL
COC(=O)c1cnc(C)cn1,16 µg/mL,32 µg/mL,8 µg/mL,> 256 µg/mL,> 256 µg/mL
CCCCCCC(C)(CCCC)OC(=O)c1cnc(Cl)cn1 (stereo not drawn),4 µg/mL,4 µg/mL,8 µg/mL,> 256 µg/mL,–
CCCCCCCCC(CC)OC(=O)c1cnc(Cl)cn1 (stereo not drawn),0.5 µg/mL,< 0.03 µg/mL,0.25 µg/mL,64 µg/mL,32 µg/mL
O=C(OCc1ccccc1)c1cnccn1,< 1 µg/mL,1 µg/mL,1 µg/mL,64 µg/mL,64 µg/mL
CCCCCC(C)(CCCC)OC(=O)c1cnc(Cl)cn1 (stereo not drawn),4 µg/mL,16 µg/mL,8 µg/mL,256 µg/mL,256 µg/mL
CCCCCCCCCCCOC(=O)c1cnc(Cl)cn1,0.25 µg/mL,0.06 µg/mL,0.5 µg/mL,16 µg/mL,8 µg/mL
CCCCCCCCCCOC(=O)c1cnc(Cl)cn1,0.5 µg/mL,0.5 µg/mL,0.25 µg/mL,32 µg/mL,16 µg/mL
CCCCCCCCCOC(=O)c1cnc(Cl)cn1,< 0.03 µg/mL,0.125 µg/mL,1 µg/mL,32 µg/mL,16 µg/mL
CCCCCCC(C)(CCCCC)OC(=O)c1cnc(Cl)cn1 (stereo not drawn),2 µg/mL,8 µg/mL,8 µg/mL,> 64 µg/mL,> 64 µg/mL
COC(=O)c1cnc(F)cn1,4 µg/mL,8 µg/mL,8 µg/mL,64 µg/mL,64 µg/mL
CCCCCC(CC)OC(=O)c1cnc(Cl)cn1 (stereo not drawn),0.25 µg/mL,0.125 µg/mL,1 µg/mL,> 256 µg/mL,256 µg/mL
CC(C)(OC(=O)c1cnc(Cl)cn1)c1ccccc1,16 µg/mL,16 µg/mL,16 µg/mL,–,–
CCCCCCCC(OC(=O)c1cnc(Cl)cn1)C(C)(C)C (stereo not drawn),0.5 µg/mL,0.25 µg/mL,2 µg/mL,> 256 µg/mL,–
